Experimental data from ChEMBL document CHEMBL1629474, “Massive screening yields novel and selective Trypanosoma cruzi triosephosphate isomerase dimer-interface-irreversible inhibitors with anti-trypanosomal activity” (Eur J Med Chem, 2010).
Active and inactive are the calls of the source. The rule behind the calls is not given here.

Legend:
[1] = Selectivity for Trypanosoma cruzi triosephosphate isomerase over human triosephosphate isomerase
Trypanosoma cruzi = test: Antiparasitic activity against Trypanosoma cruzi T2 epimastigotes assessed as growth inhibition at 25 uM after 5 days; type: functional
How it was run: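 Late-log epimastigotes were grown axenically at 28 °C in BHI-tryptose with 5% fetal calf serum and seeded at 2×10^6/mL in medium containing compound (DMSO stock; final DMSO ≤1%, 1% DMSO control). Growth was read as A590 at day 0 and day 5. Inhibition = {1 − [(Ap − A0p)/(Ac − A0c)]} × 100. Means of two experiments.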

[2] = target: Triosephosphate isomerase, glycosomal (Trypanosoma cruzi) (UniProt P52270); test: Inhibition of Trypanosoma cruzi triosephosphate isomerase at 400 uM after 2 hrs
Sequence of Triosephosphate isomerase, glycosomal (Trypanosoma cruzi) (P52270 whole entry): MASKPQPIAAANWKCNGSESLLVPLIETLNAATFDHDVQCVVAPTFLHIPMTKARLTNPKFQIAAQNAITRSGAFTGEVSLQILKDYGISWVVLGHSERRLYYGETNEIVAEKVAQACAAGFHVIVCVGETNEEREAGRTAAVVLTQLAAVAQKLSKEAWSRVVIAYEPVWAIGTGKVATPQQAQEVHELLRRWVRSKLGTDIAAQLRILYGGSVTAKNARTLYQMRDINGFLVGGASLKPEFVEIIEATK
How it was run: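 Recombinant E. coli-expressed enzyme, dialyzed into 100 mM triethanolamine/10 mM EDTA pH 7.4, was incubated with compound (DMSO stock) in 100 mM triethanolamine, 10 mM EDTA, pH 7.4, 10% DMSO at 36 °C for 2 h. An aliquot was then assayed for activity (glyceraldehyde 3-phosphate to dihydroxyacetone phosphate, α-glycerol phosphate dehydrogenase-coupled) with 5 ng enzyme. Irreversible inhibition was scored as loss of activity; means of two experiments.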

SMILES | Ratio [1] | Activity (Trypanosoma cruzi) | inhibition [2]
CCOC(=O)c1c(-c2ccccc2)[n+]([O-])c2ccc(CN3CCN(C/C=C/c4ccccc4)CC3)cc2[n+]1[O-] | > 4 | Active | 12%
O=S(=O)(/C=C\c1ccc2no[n+]([O-])c2c1)c1ccccc1 | > 4 | Active | 51%
Nc1ccc2c(c1)[n+]([O-])c1cc(Br)ccc1[n+]2[O-] | > 4 | Active | 59%
C=CCNC(=S)N/N=C/C=C/c1ccc([N+](=O)[O-])s1 | > 4 | Active | 26%
O=[N+]([O-])c1ccc2c(c1)[n+]([O-])c1n2CCC1 | > 4 | Active | 35%
O=C(/C=C/c1ccccc1)c1ccccc1O | > 4 | Active | 15%
N#Cc1c2ccccc2[n+]([O-])n1-c1cccc2ccccc12 | > 4 | Active | 16%
CCCCCCNC(=O)N/N=C/c1ccc2no[n+]([O-])c2c1 | > 4 | Active | 43%
CCCCCCN/N=C/c1no[n+]([O-])c1C | > 4 | Active | 55%
O=C(Oc1ccccc1)N1CCN(C/C=C/c2ccccc2)CC1 | > 4 | Active | 21%
C=CCNC(=S)N/N=C/c1ccco1 | > 4 | Active | 12%
Cc1ccc(S(=O)(=O)NCc2ccco2)cc1 | > 4 | Active | 8%
O=[N+]([O-])c1ccc(/C=N/NC(=S)Nc2ccccc2)o1 | > 4 | Active | 17%
Cc1ccc2c(c1)=[N+]([O-])C(C)[N+]=2[O-] (stereo unspecified) | > 4 | Active | 18%
CCCN(CCOCCn1nc(OCc2ccccc2)c2cc([N+](=O)[O-])ccc21)CCC(C)C1CC=C(C)CC1 (stereo unspecified) | > 4 | Active | 0%
[O-][n+]1onc(-c2ccccc2)c1CN1CCN(c2ccccc2)CC1 | > 4 | Active | 27%
CCCN(CCCCCn1nc(OCc2ccccc2)c2cc([N+](=O)[O-])ccc21)CCC(C)C1CC=C(C)CC1 (stereo unspecified) | > 4 | Active | 11%
[O-][n+]1onc(-c2ccccc2)c1CN1CCN(c2ncccn2)CC1 | > 4 | Active | 8%
[O-][n+]1onc2ccc(CSCCO)cc21 | > 4 | Active | 0%
CC(=O)CC(=O)Nc1ccccc1 | > 4 | Active | 17%
Cc1ccc(-n2cc(C)[n+]([O-])c2)cc1 | > 4 | Active | 13%
O=S(=O)(/C=C/c1ccc2no[n+]([O-])c2c1)c1ccc(F)cc1 | > 4 | Active | 15%
CCCCCCCCOC(=O)N/N=C/C=C/c1ccc([N+](=O)[O-])o1 | > 4 | Active | 0%

SMILES | Ratio [1] | Activity (Trypanosoma cruzi) | inhibition [2]
O=c1c2cc([N+](=O)[O-])ccc2n2n1CCOCC2 | > 4 | Active | 12%
CC(=O)NCc1ccccc1 | > 4 | Active | 32%
COc1ccc(/C=C/c2c(C)nnc[n+]2[O-])cc1 | > 4 | Active | 11%
C=CCNC(=S)N/N=C/c1ccc2no[n+]([O-])c2c1 | > 4 | Active | 14%
O=[N+]([O-])c1ccc2c(c1)c(OCc1ccccc1)nn2CCOCCN1CCN(C/C=C/c2ccccc2)CC1 | > 4 | Active | 18%
[O-][N+]1=c2cc(Cl)c(Cl)cc2=[N+]([O-])C12CCCC2 | > 4 | Active | 56%
Cc1n(O)c2ccc(Br)cc2[n+]1[O-] | > 4 | Active | 4%
CCNC(=S)N/N=C/C=C/c1ccc([N+](=O)[O-])o1 | > 4 | Active | 21%
C=CCNC(=S)N/N=C/c1ccc([N+](=O)[O-])o1 | > 4 | Active | 6%
O=C(CCl)Oc1ccc2c(c1)[n+]([O-])c1cc(Br)ccc1[n+]2[O-] | > 4 | Active | 50%
O=C(/C=C/c1ccc([N+](=O)[O-])o1)N1CCN(C/C=C/c2ccccc2)CC1 | > 4 | Active | 0%
Cc1c(/C=C/c2ccc(N(C)C)cc2)[n+]([O-])cn[n+]1[O-] | > 4 | Active | 26%
C/C(=C\c1ccc(N(C)C)cc1)[N+](=O)[O-] | > 4 | Active | 24%
Cc1nnsc1CO | > 4 | Active | 29%
CCN(CC)CCCNS(=O)(=O)NCCCN(CC)CC | > 4 | Active | 0%
[O-][n+]1onc2ccc(/C=C/[S+]([O-])c3ccccc3)cc21 (stereo unspecified) | > 4 | Active | 28%
[O-][n+]1onc2ccc(/C=C/c3ccccc3)cc21 | > 4 | Active | 66%
CC1(C)[N+]([O-])=c2ccc(/C=C/c3ccc4c(c3)OCO4)cc2=[N+]1[O-] | > 4 | Active | 23%
COC(=O)N/N=C/c1ccc([N+](=O)[O-])o1 | > 4 | Active | 0%
COCCNC(=O)N/N=C/C=C/c1ccc([N+](=O)[O-])o1 | > 4 | Active | 0%
[O-][n+]1onc(-c2ccccc2)c1CNc1ccc(Br)cc1 | > 4 | Active | 48%
O=C1C(=Cc2ccc([N+](=O)[O-])cc2)C(=O)N(C2CCCCC2)S(=O)(=O)N1C1CCCCC1 | > 4 | Active | 51%
C=CCNC(=S)N/N=C/c1ccc2c(c1)=[N+]([O-])C(C)(C)[N+]=2[O-] | > 4 | Active | 33%

SMILES | Ratio [1] | Activity (Trypanosoma cruzi) | inhibition [2]
O=C(/C=C/c1ccc2c(c1)OCO2)c1ccccc1O | > 4 | Active | 29%
O=[N+]([O-])c1ccc(N2CCSCC2)c([N+](=O)[O-])c1 | > 4 | Active | 20%
C=CCNC(=S)N/N=C/C=C/c1ccc([N+](=O)[O-])o1 | > 4 | Active | 12%
O=C(/C=C/c1ccc([N+](=O)[O-])o1)NC12CC3CC(CC(C3)C1)C2 | > 4 | Active | 16%
O=[N+]([O-])c1ccccc1/C=N/N1CCOCC1 | > 4 | Active | 28%
Cc1nnc[n+]([O-])c1/C=C/c1ccc(Cl)cc1 | > 4 | Active | 15%
Cc1nnc[n+]([O-])c1/C=C/c1ccc2c(c1)OCO2 | > 4 | Active | 40%
Cc1ccc2c(c1)=[N+]([O-])C1(CCCC1)[N+]=2[O-] | > 4 | Active | 27%
CN(C)CCCNS(=O)(=O)NCCCN(C)C | > 4 | Active | 0%
O=C(O)c1ccc(/C=C\c2ccc3no[n+]([O-])c3c2)cc1 | > 4 | Active | 6%
[O-][n+]1onc(-c2ccccc2)c1CCl | > 4 | Active | 65%
CN(C/C=C/c1ccccc1)Cc1ccc2no[n+]([O-])c2c1 | > 4 | Active | 7%
O=S(=O)(NC1CCCCC1)NC1CCCCC1 | > 4 | Active | 0%
CCOC(=O)c1[nH]c(=O)n(CCc2ccccc2)c1C | > 4 | Active | 0%
CCCCNC(=O)N/N=C/c1ccc2no[n+]([O-])c2c1 | > 4 | Active | 38%
NS(=O)(=O)NCc1ccccc1 | > 4 | Active | 0%
Cc1nnc[n+]([O-])c1/C=C/c1ccc([N+](=O)[O-])s1 | > 4 | Active | 28%
O=[N+]([O-])c1ccc2c(c1)c(OCc1ccccc1)nn2CCCCCN1CCCCC1 | > 4 | Active | 0%
CCOC(=O)/C=C/c1ccc([N+](=O)[O-])o1 | > 4 | Active | 3%
COCCNC(=O)N/N=C/c1ccc([N+](=O)[O-])s1 | > 4 | Active | 15%
COCCNC(=O)N/N=C/c1ccc([N+](=O)[O-])o1 | > 4 | Active | 5%
